Test [1] deals with T1, Dopamine receptor (Rattus norvegicus) (UniProt P25115+P19020+P30729+P18901+P61169). Kind of test: Evaluation for contralateral turning in 6-hydroxy-dopamine-lesioned rats administered intraperitoneally at the dose 1 mg/kg duration. In kind it is functional, organism-based. Details: dose 1 mg/kg. In a few lines:
(§1)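 Rats carrying a unilateral lesion of the nigrostriatal pathway were scored for induced turning toward the side contralateral to the lesion, using an Ungerstedt-type rotation procedure.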

Test [2] is described as follows: Dopamine receptor binding affinity by displacing the radioligand [3H]-dopamine from dopamine receptor. Details: species or system Bos taurus. In a few lines: (§2)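 Radioligand displacement was run on membrane fractions from calf caudate nucleus, with [3H]DA or [3H]spiroperidol as the labelled ligand.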
In test [3] the target is T1, Dopamine receptor (Rattus norvegicus). The experiment in a line: Evaluation for contralateral turning in 6-hydroxy-dopamine-lesioned rats administered intraperitoneally at the dose 1 mg/kg total turnings. It counts as functional, organism-based. The arrangement: dose 1 mg/kg. The method in brief:
as §1

A short description of test [4]: Dopamine receptor binding affinity by displacing the radioligand [3H]spiroperidol from dopamine receptor. Details: species or system Bos taurus. In a few lines: as §2
Test [5] has as its target T1, Dopamine receptor (Rattus norvegicus). Kind of test: Evaluation for contralateral turning in 6-hydroxy-dopamine-lesioned rats administered intraperitoneally at the dose 1 mg/kg Maximum intensity (turnings/min). It counts as functional, organism-based. The arrangement: dose 1 mg/kg. In a few lines:
as §1

For another test, the system named is Rattus norvegicus. Kind of test: Compound was evaluated for the contralateral turning in 6-hydroxy-dopamine-lesioned rats administered intraperitoneally at the dose 1 mg/kg. In kind it is functional. The following applies: route intraperitoneal. In a few lines:
as §1

pIC50: −log10 of the molar value. Where only a bound is given, the exact number is not on record here.

The compound `CCCN1C[C@H](CSC)C[C@@H]2c3cccc4[nH]cc(c34)C[C@H]21` [PERGOLIDE] returned a Duration in test [1] above 7 h. Also, the figures for the pIC50 in test [2] and in test [4] were 7.74 and 6.84, respectively. In test [3], this compound registered a Total turnings of 1800. The Max intensity in test [5] was determined as 9.7 turns min-1.
With `CCCN(CCCNC(C)=O)C1CCc2c(O)cccc2C1` (stereo not drawn), in test [2], the pIC50 (usually −log10 of the IC50, conventionally taken in molar units) was 6.72. In the test on Rattus norvegicus, the Duration amounted to 4 h, the Max intensity is 1.6 turns min-1 and the Total turnings was 159. The pIC50 in test [4] was 5.74.
For `CCCN(CCCNC(=O)N(CC)CC)C1CCc2c(O)cccc2C1` (stereo not drawn), the values for the pIC50 in test [2] and in test [4] were 6.66 and 5.89, respectively.
`CCCN(CCCC(=O)NC)C1CCc2c(O)cccc2C1` (stereo not drawn) showed a pIC50 in test [2] of 7.42. Moreover, in the test on Rattus norvegicus, the Duration turned out to be 6 h, the Max intensity came out at 6.4 turns min-1 and the Total turnings was determined as 413. Moreover, the pIC50 in test [4] was 6.08.
For `CCCN(CCCC(=O)OC)C1CCc2c(O)cccc2C1` (stereo not drawn), the pIC50 in test [2] is 6.85; in test [4] it was 6.04. The same compound showed a Total turnings in the test with Rattus norvegicus below 150.
As to `C=CCCCN(CCC)C1CCc2c(O)cccc2C1` (stereo not drawn), the Duration in test [1] was 7 h. For the same compound, the negative logarithm of the IC50 (pIC50) in test [2] was 7.32; in test [4] it was 6.40. In test [3], this compound yielded a Total turnings of 1740. Further, the Max intensity in test [5] turned out to be 7.7 turns min-1.
For `CN(CCCC#N)C1CCc2c(O)cccc2C1` (stereo not drawn), the values for the pIC50 in test [2] and in test [4] were 6.30 and 5.46, respectively. This compound registered a Total turnings in test [3] below 150.
`CCCN(CCCNC(=O)OCC)C1CCc2c(O)cccc2C1` (stereo not drawn) had a pIC50 in test [2] of 7.11. Moreover, in the test on Rattus norvegicus, the Duration is 5 h, the Max intensity is reported as 10.4 turns min-1 and the Total turnings was 1216. Also, the pIC50 in test [4] was 6.28.
With `CCCN(CCCC#N)C1CCc2c(O)cccc2C1` (stereo in doubt; (-)-3) [listing 1 of 2 here], the pIC50 is 7.43 in test [2] and 6.43 in test [4].
As for `CCCN(CCCC#N)C1CCc2c(O)cccc2C1` (stereo in doubt; (-)-3) [listing 2 of 2 here], the Duration in test [1] is 6 h. Besides, in test [3], the Total turnings was found to be 3260. This compound yielded a Max intensity in test [5] of 12 turns min-1.
On to `CCCN(CCNS(=O)(=O)N(CC)CC)C1CCc2c(O)cccc2C1` (stereo not drawn), for which the negative-log IC50 (pIC50) in test [2] is 7.39. In the test on Rattus norvegicus, this compound had a Duration of 3 h, a Max intensity of 7.8 turns min-1 and a Total turnings of 1015. Besides, the pIC50 in test [4] was 6.66.
As for `CCN(CCCC#N)C1CCc2c(O)cccc2C1` (stereo not drawn), the pIC50 in test [2] was 7.17; in test [4], 6.04. In test [3], this compound returned a Total turnings below 150.
In test [1], `CCCN(CCCC#N)C1CCc2c(O)cccc2C1` (stereo in doubt; 3) [listing 1 of 2 here] displayed a Duration of 3 h. In test [3], this compound yielded a Total turnings of 1170. For the same compound, the Max intensity in test [5] is 10.3 turns min-1.
The compound `CCCN(CCC)C1CCc2c(O)cccc2C1` (stereo not drawn) [5-OH-DPAT] showed a Duration in test [1] of 6 h. In addition, the pIC50 in test [2] is 7.31; in test [4], 5.87. In addition, the Total turnings in test [3] amounted to 2540. The Max intensity in test [5] stood at 22.7 turns min-1.
For `CCCN(CCCSC)C1CCc2c(O)cccc2C1` (stereo in doubt; 12) [listing 1 of 2 here], the negative-log IC50 (pIC50) is 7.37 in test [2] and 6.66 in test [4].
`CCCN(CCCc1ccccc1)C1CCc2c(O)cccc2C1` (stereo not drawn): the Duration in test [1] turned out to be 5 h. Also, the figures for the pIC50 in test [2] and in test [4] were 7.32 and 6.85, respectively. Besides, in test [3], the Total turnings amounted to 656. Also, the Max intensity in test [5] was 6.6 turns min-1.
On the same counts, the results for `CCCN(CCCCl)C1CCc2c(O)cccc2C1` (stereo not drawn) are 7 h, 7.34, 5.99, 2660 and 12.5 turns min-1.
Turning to `CCCN(CCCSC)C1CCc2c(O)cccc2C1` (single isomer, unassigned; (-)) [listing 1 of 2 here], the pIC50 in test [2] is 7.42; in test [4] it was 6.64.
As to `CCCN(CCC#N)C1CCc2c(O)cccc2C1` (stereo not drawn), the negative-log IC50 (pIC50) is 6.89 in test [2] and 5.12 in test [4]. In test [3], this compound came in with a Total turnings below 150.
As to `CCN(CC)S(=O)(=O)N[C@H]1C[C@@H]2c3cccc4[nH]cc(c34)C[C@H]2N(C)C1` [ETISULERGINE], the pIC50 in test [2] is 6.92. In the test on Rattus norvegicus, this compound showed a Duration above 7 h, a Max intensity of 11.8 turns min-1 and a Total turnings of 3688. In test [4], this compound showed a negative logarithm of the IC50 (pIC50) of 7.60.
`CCCN(CCCN)C1CCc2c(O)cccc2C1` (stereo not drawn): the pIC50 in test [2] is 5.70; in test [4], 5.34.
In test [1], `CCCN(CCCN=[N+]=[N-])C1CCc2c(O)cccc2C1` (stereo not drawn) had a Duration of 7 h. For the same compound, the pIC50 in test [2] was 7.24; in test [4], 6.28. For the same compound, the Total turnings in test [3] came to 1860. For the same compound, the Max intensity in test [5] was found to be 6.7 turns min-1.
Take `CCCN(CCCC#N)C1CCc2c(O)cccc2C1` (stereo in doubt; 3) [listing 2 of 2 here]: the pIC50 in test [2] is 7.46; in test [4], 6.10.
Turning to `CCCN(CCCOC)C1CCc2c(O)cccc2C1` (stereo not drawn), in test [1], the Duration amounted to 2 h. Also, the pIC50 is 6.82 in test [2] and 5.66 in test [4]. The compound further gave a Total turnings in test [3] of 347. This compound displayed a Max intensity in test [5] of 7.4 turns min-1.
On to `CCCN(CCCS(C)(=O)=O)C1CCc2c(O)cccc2C1` (stereo not drawn), for which the negative logarithm of the IC50 (pIC50) in test [2] was 6.96. In the test on Rattus norvegicus, this compound showed a Duration of 1 h, a Max intensity of 5.7 turns min-1 and a Total turnings of 531. Further, in test [4], the negative-log IC50 (pIC50) was 5.73.
Regarding `CCCN(CCc1ccccc1)C1CCc2c(O)cccc2C1` (stereo not drawn), the Duration in test [1] was 6 h. Besides, the pIC50 in test [2] was 7.40; in test [4] it was 6.74. Besides, in test [3], the Total turnings came out at 1520. Besides, in test [5], the Max intensity was 8.7 turns min-1.
As for `CCCN(CCCC#N)C1CCc2c(O)cccc2C1` (single isomer, unassigned; (+)), the negative-log IC50 (pIC50) was 6.31 in test [2] and 5.46 in test [4].
In test [1], `CCCN(CCCCC#N)C1CCc2c(O)cccc2C1` (stereo not drawn) returned a Duration of 4 h. Further, the negative logarithm of the IC50 (pIC50) was 7.04 in test [2] and 5.82 in test [4]. This compound also yielded a Total turnings in test [3] of 1460. Moreover, the Max intensity in test [5] worked out at 10.8 turns min-1.
In turn, `CCCN(CCCSC)C1CCc2c(O)cccc2C1` (single isomer, unassigned; (-)) [listing 2 of 2 here] showed a Duration in test [1] of 7 h. Moreover, the Total turnings in test [3] is 3590. The Max intensity in test [5] worked out at 15.2 turns min-1.
Consider `CN1C[C@@H](CC#N)C[C@@H]2c3cccc4[nH]cc(c34)C[C@H]21` [DELERGOTRILE], for which, in test [1], the Duration is above 7 h. In addition, the pIC50 in test [2] was 6.58; in test [4], 6.28. In test [3], this compound showed a Total turnings of 2610. For the same compound, the Max intensity in test [5] was 14.4 turns min-1.
Compound `CCCN(CCCSC)C1CCc2c(O)cccc2C1` (stereo in doubt; 12) [listing 2 of 2 here] had a Duration in test [1] of 7 h. Besides, in test [3], the Total turnings came out at 1980. In test [5], this compound yielded a Max intensity of 9.8 turns min-1.
Turning to `CCCN(CCCNS(=O)(=O)N(C)C)C1CCc2c(O)cccc2C1` (stereo not drawn), the negative-log IC50 (pIC50) in test [2] was 7.00. In the test on Rattus norvegicus, this compound yielded a Duration of 4 h, a Max intensity of 7.6 turns min-1 and a Total turnings of 857. In test [4], this compound had a pIC50 of 6.43.
With `CCCN(CCCO)C1CCc2c(O)cccc2C1` (stereo not drawn), the Duration in test [1] was found to be 3 h. For the same compound, the figures for the negative logarithm of the IC50 (pIC50) in test [2] and in test [4] were 6.73 and 5.84, respectively. This compound also had a Total turnings in test [3] of 721. Also, the Max intensity in test [5] came out at 10.2 turns min-1.

Source of the values: ChEMBL document CHEMBL1123289, “Structure-activity relationships of dopaminergic 5-hydroxy-2-aminotetralin derivatives with functionalized N-alkyl substituents” (J Med Chem, 1986).
